The results in this text go back to ChEMBL document CHEMBL1157010, “Synthesis and in vivo evaluation of 3,4-disubstituted gababutins” (Bioorg Med Chem Lett, 2010).

Data set [1] in a line: Clearance in rat. The data set is classed as ADME, organism-based. The conditions noted are these: in vivo.
The subject of data set [2] is Rattus norvegicus. In words: Sedative activity in rat water lick conflict model of anxiety at 100 mg/kg, po. The following applies: in vivo. The data set is classed as organism-based. More on the design: dose 100 mg/kg, route oral.
The test system of data set [3] is Rattus norvegicus. Briefly: Anxiolytic activity in po dosed rat water lick conflict model of anxiety assessed as increase in number of shocks received. The data set is classed as functional. An outline of the steps:
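Rat drinking-conflict model with oral dosing across a range of doses. The read-out was the mean number of shock episodes received per rat over 10 min, where a greater number of shocks indicates reduced anxiety. The minimum effective dose was determined, with significance tested against vehicle (P <0.05).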

Data set [4] can be described thus: Tmax in rat. The data set is classed as ADME, organism-based. The following applies: in vivo.
Data set [5] is described as follows: Elimination half life in rat. The class given is ADME, organism-based. The conditions noted are these: in vivo, read-out: beta t1/2 (converted).
Data set [6] in a line: Lipophilicity, log D at pH 7.4. The data set is classed as physicochemical. The conditions noted are these: buffer.
Data set [7] can be described thus: Displacement of [3H]gabapentin from Voltage-dependent calcium channel subunit alpha-2/delta in pig cerebral cortex by scintillation counting. The data set is classed as tissue-based, Sus scrofa. In general terms: Loss of bound radioactivity is the signal in a displacement assay; it reports binding, not function.
The subject of data set [8] is Rattus norvegicus. In words: Sedative activity in rat at > 100 mg/kg, po. The following applies: in vivo. More on the design: dose 100 mg/kg, route oral. The class given is organism-based.
The test system of data set [9] is Rattus norvegicus. In words: Antiinflammatory activity against carrageenan-induced thermal hyperalgesia in rat assessed as paw withdrawal from heat at 30 mg/kg, po after 2 hrs. The data set is classed as functional, organism-based. More on the design: dose 30 mg/kg. In a few lines: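 Rats received intraplantar carrageenan in the paw, and inflammation and hyperalgesia developed within 2 h. At that point the compound was given orally. Reversal of thermal hyperalgesia was read as time to paw withdrawal. Significance was tested against vehicle (P <0.05, P <0.01).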

Data set [10] can be described thus: Bioavailability in rat. The class given is ADME, organism-based. The following applies: in vivo.

The source made the active and inactive calls. No cut-off for these calls is given here.

One may read the clearance as the rate of elimination divided by the concentration. A word on the Tmax: it is the time from dosing to the highest level. For orientation: logD means the decadic logarithm of the distribution of all forms, ionised or not, between an organic phase and buffer at a given pH. Usually IC50 stands for the point on the concentration scale where inhibition reaches its midpoint. As a reminder, the bioavailability is dose-corrected exposure relative to a reference, in per cent. A low value points to poor availability. As for `C[C@H]1CC(CN)(CC(=O)O)C[C@@H]1C` (relative stereo) [ATAGABALIN], in data set [1], the clearance was found to be 4 mL/min/kg. Also, the Activity entry is “Toxic” in data set [2], “Dose-dependent effect” in data set [3] and “Toxic” in [8]. In data set [3] (read-out: MED), the minimal effective dose is 10 mg/kg. Besides, the Tmax in data set [4] is 1.2 h. In [5], the half-life was 2.4 h. The logD in data set [6] was -1. For the same molecule, the 50% inhibitory concentration (IC50) in data set [7] came out at 22 nM. In addition, in data set [9], the outcome was Active. The molecule also returned a bioavailability in data set [10] of 87%.
With `CC[C@@H]1C[C@](CN)(CC(=O)O)C[C@@H]1CC`, the IC50 in data set [7] amounted to 4200 nM.
On to `C[C@@H]1C[C@](CN)(CC(=O)O)C[C@@H]1C`, for which, in data set [7], the IC50 amounted to 153 nM.
On to `C[C@@H]1C[C@@](CN)(CC(=O)O)C[C@@H]1C`, for which the half-maximal inhibitory concentration (IC50) in data set [7] was found to be 107 nM.
On the same count and under the same terms, with `CC[C@H]1CC(CN)(CC(=O)O)C[C@@H]1CC` (racemic) the figure was 1100 nM; with `C[C@@H]1CC[C@](CN)(CC(=O)O)C1`, 30 nM; with `C[C@@H]1CC(CN)(CC(=O)O)C[C@H]1C`, 882 nM.
Turning to `CCC[C@H]1CC(CN)(CC(=O)O)C[C@@H]1C` (mixture of isomers), the IC50 in data set [7] worked out at 21 nM.
Same read-out and setting: with `C[C@@H]1CC[C@@](CN)(CC(=O)O)C1` the figure was 71 nM.
